Data taken from ChEMBL document CHEMBL5108049, “Development and Characterization of Type I, Type II, and Type III LIM-Kinase Chemical Probes” (J Med Chem, 2022).

Experiments:
N1E-115 = assay: Inhibition of neurite outgrowth in BMP7 stimulated mouse N1E-115 cells transfected with siFMR1 preincubated for 12 hrs followed by BMP7 stimulation for 24 hrs; assay type: functional, cell-based; conditions: dose 0.05-5 µM, time 36.0 hrs, DDE = dose-dependent effect
Summary of the method: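 At 60 h, the medium was switched to 0.2% FBS containing inhibitor (0.05, 0.5 or 5 μM; DMSO stock) or DMSO for 12 h, then 10 ng/mL BMP7 was added for 24 h. The percentage of cells with neurites longer than one cell body was counted by microscopy, ≥100 cells per condition; mean + SD, N = 4.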

LIM domain kinase 1 [1] = target: T1, LIM domain kinase 1 (Homo sapiens, UniProt P53667); assay: Binding affinity to recombinant LIMK1 (330 to 637 residues) (unknown origin) expressed in baculovirus infected insect cells assessed as change in melting temperature at 10 uM by differential scanning fluorimetry
Target sequence in this assay (P53667 whole entry, looked up, the tested form may be a part): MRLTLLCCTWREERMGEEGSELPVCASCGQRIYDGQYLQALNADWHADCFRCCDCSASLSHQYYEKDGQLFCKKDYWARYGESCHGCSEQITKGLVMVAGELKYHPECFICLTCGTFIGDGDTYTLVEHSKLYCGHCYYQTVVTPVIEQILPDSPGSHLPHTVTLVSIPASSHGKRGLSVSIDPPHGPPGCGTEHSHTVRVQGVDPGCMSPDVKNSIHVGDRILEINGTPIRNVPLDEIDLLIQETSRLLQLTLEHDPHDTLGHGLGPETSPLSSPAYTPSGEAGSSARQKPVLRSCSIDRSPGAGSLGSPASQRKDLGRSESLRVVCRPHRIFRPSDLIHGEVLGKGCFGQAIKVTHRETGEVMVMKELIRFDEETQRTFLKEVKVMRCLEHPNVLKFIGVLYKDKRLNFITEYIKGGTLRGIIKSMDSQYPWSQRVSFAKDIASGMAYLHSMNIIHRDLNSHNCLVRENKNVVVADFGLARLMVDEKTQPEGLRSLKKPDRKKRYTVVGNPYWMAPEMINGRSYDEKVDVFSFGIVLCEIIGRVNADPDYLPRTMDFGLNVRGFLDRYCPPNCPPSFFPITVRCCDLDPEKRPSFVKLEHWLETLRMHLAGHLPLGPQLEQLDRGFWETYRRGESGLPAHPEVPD

LIM domain kinase 2 [2] = target: T2, LIM domain kinase 2 (Homo sapiens, UniProt P53671); assay: Binding affinity to recombinant LIMK2 (330 to 632 residues) (unknown origin) expressed in baculovirus infected insect cells assessed as change in melting temperature at 10 uM by differential scanning fluorimetry
Target sequence in this assay (P53671 whole entry, looked up, the tested form may be a part): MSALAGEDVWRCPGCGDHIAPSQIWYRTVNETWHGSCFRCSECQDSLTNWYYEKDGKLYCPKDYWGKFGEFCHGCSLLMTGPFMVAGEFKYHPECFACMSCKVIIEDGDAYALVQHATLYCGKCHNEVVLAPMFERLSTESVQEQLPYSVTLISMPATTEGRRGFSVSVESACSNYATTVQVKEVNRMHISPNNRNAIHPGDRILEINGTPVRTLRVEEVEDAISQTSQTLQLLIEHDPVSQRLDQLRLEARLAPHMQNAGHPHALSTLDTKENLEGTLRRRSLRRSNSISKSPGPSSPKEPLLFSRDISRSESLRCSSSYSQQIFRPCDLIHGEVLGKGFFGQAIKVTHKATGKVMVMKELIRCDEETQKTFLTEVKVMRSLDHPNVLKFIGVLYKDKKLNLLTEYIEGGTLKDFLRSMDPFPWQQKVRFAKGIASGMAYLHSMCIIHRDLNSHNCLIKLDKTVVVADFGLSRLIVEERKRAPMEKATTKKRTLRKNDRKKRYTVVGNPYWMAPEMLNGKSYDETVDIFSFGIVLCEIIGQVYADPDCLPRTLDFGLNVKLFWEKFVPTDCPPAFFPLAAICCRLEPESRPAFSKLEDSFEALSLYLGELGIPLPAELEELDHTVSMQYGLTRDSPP

LIM domain kinase 2 [3] = target: T2, LIM domain kinase 2; assay: Inhibition of recombinant full length LIMK2 (330 to 632 residues) (unknown origin) expressed in HEK293T cells incubated for 2 hrs in presence of tracer K10 by NanoBRET assay; assay type: cell-based
Target sequence in this assay (P53671 whole entry, the tested form may be a part): as the sequence (P53671 whole entry, looked up, the tested form may be a part) above

LIM domain kinase 1 [4] = target: T1, LIM domain kinase 1; assay: Inhibition of recombinant full length LIMK1 (330 to 637 residues) (unknown origin) expressed in HEK293T cells incubated for 2 hrs in presence of tracer K10 by NanoBRET assay; assay type: cell-based
Target sequence in this assay (P53667 whole entry, the tested form may be a part): as the sequence (P53667 whole entry, looked up, the tested form may be a part) above

SMILES	ΔTm (LIM domain kinase 1 [1]) [°C]	ΔTm (LIM domain kinase 2 [2]) [°C]	IC50 (LIM domain kinase 2 [3]) [nM]	IC50 (LIM domain kinase 1 [4]) [nM]	inhibition (N1E-115)
CCCCN(Cc1ccccc1)C(=O)c1ccc(S(=O)(=O)Nc2ccccc2)cc1					Dde
CC(C)C(=O)Nc1ncc(-c2cc(C(F)F)nn2-c2c(Cl)cccc2Cl)s1					Dde
O=C(c1ccc(S(=O)(=O)Nc2ccccc2)cc1)N(CCc1cn(Cc2ccccc2)nn1)Cc1ccccc1	6.8	12.3	121	472	
O=C(c1ccc(S(=O)(=O)Nc2ccccc2)cc1)N(CCc1ccccc1)Cc1ccccc1	8.6		92	251	
CC(C)C(=O)Nc1ncc(C(=O)NCCN(Cc2ccccc2)C(=O)c2ccc(S(=O)(=O)Nc3ccccc3)cc2)s1					Dde

The next lines start with results.

ΔTm (LIM domain kinase 1 [1]) [°C]	ΔTm (LIM domain kinase 2 [2]) [°C]	IC50 (LIM domain kinase 2 [3]) [nM]	IC50 (LIM domain kinase 1 [4]) [nM]	SMILES	inhibition (N1E-115)
4.5				CN(Cc1ccccc1)C(=O)c1ccc(S(=O)(=O)Nc2ccccc2)cc1	
0.9	0.1			CN(Cc1ccccc1)C(=O)c1ccc(S(=O)(=O)NCCc2ccccc2)cc1	
1.3	3.2			CN(CCc1ccccc1)C(=O)c1ccc(S(=O)(=O)Nc2ccccc2)cc1	
0.9				CN(Cc1ccccc1)C(=O)c1ccc(S(=O)(=O)Nc2cccc(Cl)c2)cc1	
